The values below come from PubChem BioAssay AID1800 (The Scripps Research Institute Molecular Screening Center, 2009).

About 1,600 (0.55%) of roughly 290,000 compounds were called active. This excerpt belongs to a sample that is enriched for actives. Values without a mark were called inactive.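 Rule for the calls: active = inhibition above the mean of all tested compounds plus 3 SD, set per campaign (cut at about 35% in these data); inactive = the rest.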

The test relates to Hepatitis C virus NS3 helicase. Put plainly: HCV NS3 DNA unwinding blockers – biochemical, Cy5 molecular beacon fluorescence, primary screen (AID 1800).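 Note: 0% = DMSO wells and 100% = thioflavine S control wells.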 The note with it: at 10.9 µM, stronger effect = higher value. In short, it runs like this: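 Control set: DMSO versus 110 µM thioflavine S; Material: NS3 helicase fragment of HCV; Measured by: Cy5 fluorescence at 0 and 60 min, beacon hairpin quenching; Read-out basis: percent inhibition from t60/t0 fluorescence ratio; Times: reaction time 60 min, 25 °C; Repeats: single replicate; Compound dosing: single dose, 10.9 µM nominal final, DMSO 0.8% final.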
With `COC(=O)C1=C(O)/C(=C/c2ccc(OCC(=O)Nc3ccccc3)cc2)N=C1C`, the inhibition was -4.57%.
Take `Cc1ccc(S(=O)(=O)N2CCN(C)CC2)cc1C(=O)NC1CCCCC1`: the inhibition is 0.44%.
With `NC(=O)c1sc2nc3c(c(-c4ccccc4)c2c1N)CCC3`, the inhibition was 1.99%.
Take `CC(=O)Nc1ccc(Nc2c3ccccc3nc3ccccc23)cc1`: the inhibition was 38.4% (active).
Take `CCOC(=O)c1c(-c2ccccc2)oc2cc(Br)c(O)c(C=O)c12`: the inhibition was 63.8% (active).
With `Cc1ccc(C(c2nnnn2CS(=O)(=O)c2ccc(C)cc2)N2CCC(C)CC2)cc1` (configuration not stated), the inhibition is -6.3%.
To `Cc1ccccc1/C=C\c1nc(O)c([N+](=O)[O-])c(=O)[nH]1` belongs 9.37%; to `O=C1OC(c2ccc(Cl)cc2)=N/C1=C\c1cccnc1`, 5.47%.
To `O=C(N/N=C/c1ccco1)c1csc2c1CCCC2` belongs 42.9% (active); to `COc1cccc(C2Nc3cccc4cccc(c34)N2)c1`, -11.8%.
For `COc1ccc(N(C(=O)c2snc(C(N)=O)c2N)C(C(=O)NC2CCCC2)c2ccc(C)o2)c(OC)c1` (configuration not stated), the inhibition is -6.52%.
To `COc1ccc(/C=C2\SC(=S)N(CCC(=O)Nc3ccccn3)C2=O)cc1OC` belongs -1.07%; to `Cc1cccc(NC(=O)NC(=S)NC(=O)c2ccccc2)c1`, 7.16%.
To `COc1cc(NC(=O)CCS(=O)(=O)c2ccc3c(c2)oc(=O)n3C)cc(OC)c1` belongs 3.01%.
With `Cc1ccc(OCC(=O)c2cc(C)n(Cc3ccco3)c2C)c([N+](=O)[O-])n1` the figure was 41.5% (active); with `O=C(N/N=C/c1ccco1)c1ccc(C(=O)N/N=C/c2ccco2)o1`, -3.79%; with `CCOc1ccc(CN2CCN(Cc3c[nH]c4ccccc34)CC2)cc1`, -65.4%.
`CN(CC1CCCO1)S(=O)(=O)c1ccc(C(=O)Nc2ccc([N+](=O)[O-])cc2)cc1` (configuration not stated): the inhibition was -4.51%.
To `O=c1cc(O)c(-c2cccc(C(F)(F)F)c2)c(Cl)[nH]1` belongs 13.8%; to `CCSc1nsc(NC(=O)Nc2cccc(C(C)=O)c2)n1`, 38.8% (active); to `Cc1ccc(Nc2c3c(nc4ccccc24)CCC3)cc1`, -35.6%.
With `CCC1(C(=O)c2ccccc2)C(c2cccc([N+](=O)[O-])c2)C1(C(=O)OC)C(=O)OC` (configuration not stated) the figure was -10.6%; with `COc1ccc(C2=NN(C(C)=O)C(c3ccccc3)C2)cc1` (configuration not stated), -3.52%; with `CC(C)c1ccc(C2C(C(=O)c3ccco3)=C(O)C(=O)N2CC2CCCO2)cc1` (configuration not stated), 55.9% (active).
To `Cc1cccc(-n2ncc(Cl)c(Cl)c2=O)c1` belongs 10.4%; to `Cc1nnc(SCC(=O)N/N=C/c2cn(-c3ccccc3)nc2-c2ccc(F)cc2)n1-c1ccccc1`, -0.42%.
As for `COCCNC(=O)C(c1ccc(C)cc1)N(C(=O)CCC(=O)Nc1ccccn1)c1cccc(C)c1` (configuration not stated), the inhibition was -11.8%.
To `COC(=O)CN1C(=O)C(O)=C(C(C)=O)C1c1ccc([N+](=O)[O-])cc1` (configuration not stated) belongs -0.09%.
In the case of `O=C1C=CC(=O)N1c1ccc(N2CCCCC2)cc1`, the inhibition is 45.2% (active).
With `O=C(NCCc1ccccn1)c1nc(Cn2cc([N+](=O)[O-])cn2)no1` the figure was 2.16%; with `Cc1ccc2nc3c(cc(C(=O)NCCc4ccccc4)c(=N)n3CC3CCCO3)c(=O)n2c1` (configuration not stated), -6.17%.
With `CC(=O)Nc1ccc(NC(=O)CSc2ncnc3c2cnn3Cc2ccccc2)cc1` the figure was -5.31%.
To `COc1ccc(Cn2c(-c3ccc(Cl)cc3)c[n+]3ccccc23)cc1` belongs -35.9%.
In the case of `Cc1nc2nc(SCC(=O)NCc3ccco3)nn2c(C)c1Cc1ccccc1`, the inhibition is 2.25%.
With `Cc1cc(C(=O)N/N=C/c2ccccc2[N+](=O)[O-])c(C)o1` the figure was 5.42%; with `Cc1ccc(S(=O)(=O)NCC(=O)N(CC(=O)NCC2CCCO2)c2cccc(F)c2)cc1` (configuration not stated), -2.87%; with `O=C(N/N=C/c1ccc([N+](=O)[O-])o1)c1cn(-c2ccccc2)nc1-c1ccc(F)cc1`, 37% (active).
To `COc1ccc(CC(=O)N/N=C(\C)c2ccccn2)cc1` belongs 8.79%; to `COc1cc(CNC2CCCC2)c(Br)cc1OCc1ccccc1`, -30.4%; to `COc1ccc(C(=O)NC2CCN(C(=S)NCCc3ccccc3)CC2)cc1`, 0.36%.
With `COc1ccccc1N1CCN(C(=O)CCS(=O)(=O)c2ccc3c(c2)NC(=O)C(C)S3)CC1` (configuration not stated) the figure was 38.1% (active).
Consider `CC(=O)Nc1ccc(NC(=O)COc2ncnc3ccccc23)cc1`, for which the inhibition is 8.73%.
With `COc1ccc(Cl)cc1NC(=O)CN(C)C(=O)CCCc1c[nH]c2ccccc12` the figure was -11.3%; with `COc1ccccc1-n1c(SCC(=O)O)nc2sc3c(c2c1=O)CCC3`, 5.31%.
`COCC(C)n1c(C)cc(C(=O)COc2ccc(C)nc2[N+](=O)[O-])c1C` (configuration not stated): the inhibition was 2.44%.
`O=C(NC(=S)Nc1ccccc1N1CCCCC1)c1ccc(F)cc1`: the inhibition is 1.82%.
`O=C1CC(N2CCN(c3ccc(F)cc3)CC2)C(=O)N1c1ccccc1` (configuration not stated): the inhibition was -13.4%.
As to `O=C(C[C@H]1C(=O)N(c2ccc(F)c(F)c2)C[C@@H]1Cc1ccccc1)Nc1ccccc1`, the inhibition is -4.71%.
With `CC(=O)Oc1cccc(N2C(=O)CC(Nc3ccc(N4CCOCC4)cc3)C2=O)c1` (configuration not stated) the figure was 48.2% (active).
With `Cc1ccc(C(=O)COC(=O)CCN2C(=O)C3C4CCC(C4)C3C2=O)cc1C` (configuration not stated) the figure was 19.3%.
To `CC(=O)C1=C(O)C(=O)N(c2cccnc2)C1c1ccc([N+](=O)[O-])cc1` (configuration not stated) belongs -3.05%; to `CCOc1ccc(C2C(C#N)=C(N)N(N(C)C)C3=C2C(=O)CCC3)cc1` (configuration not stated), 6.79%; to `Cc1ccc(C(CC(=O)O)Nc2nc(N3CCCCC3)nc(N3CCCCC3)n2)cc1` (configuration not stated), 46.7% (active).
Turning to `CC1Sc2ccc(S(=O)(=O)CCC(=O)NCc3ccccc3Cl)cc2NC1=O` (configuration not stated), the inhibition was 8.3%.
To `Cc1cc(O)c(C(=O)/C=C/c2c(F)c(F)c(F)c(F)c2F)c(=O)o1` belongs 53.7% (active); to `O=C(CSc1ccc(-c2ccco2)nn1)Nc1cccc(F)c1`, 20.3%.
With `CC(=O)N1CCC(C(=O)Nc2nc(-c3ccccc3)ns2)CC1` the figure was 1.62%.
